Results collected from several papers.
Protocols differ between the studies behind these lines.

| SMILES | test | system | conditions | endpoint | value |
| --- | --- | --- | --- | --- | --- |
| CC(C)n1ncc2c(C(=O)NC(C)(C)CN)cc(C3CC3)nc21 | metabolic stability | mouse, liver microsomes | – | scaled CLint | 75.6 mL/min/kg |
| Cc1cc(S(=O)(=O)NC2CC(N3CCN(CC4CCN(c5cccc6c5n(C)c(=O)n6C5CCC(=O)NC5=O)CC4)C4(CC4)C3)C2)ccc1Nc1ncc(C(F)(F)F)c(N2CCC[C@](C)(O)C2)n1 (some centres unmarked) | – | rat, plasma | intravenous, 2 mg/kg | Vd | 82 L/kg |
| C[C@H]1Oc2cc(cnc2N)-c2c(nn(C)c2C#N)CN(C)C(=O)c2ccc(F)cc21 | – | male Sprague-Dawley rat, plasma | oral, 5 mg/kg, single dose | Vd/F | 20 L/kg |
| CC(C)n1ncc2c(C(=O)NCC3(C)CNC3)cc(C3CC3)nc21 | metabolic stability | mouse, liver microsomes | – | scaled CLint | < 38 mL/min/kg |
| Cc1cc(S(=O)(=O)NC2CC(N3CCN(CC4CCN(c5ccc6c(c5F)n(C)c(=O)n6C5CCC(=O)NC5=O)CC4)CC3)C2)ccc1Nc1ncc(C(F)(F)F)c(N2CCCC(C)(O)C2)n1 (centres unmarked) | – | rat, plasma | intravenous, 2 mg/kg | Vd | 18 L/kg |
| O=c1c2ccc(OCc3ccc(C(F)(F)F)cc3)cc2[nH]c2cc(Cl)cc(F)c12 | metabolic stability | mouse, liver microsomes | 1 µM, pH 7.4 | microsomal CLint | 6.76 µL/min/mg |
| CCC(F)(F)c1cc(N2C(=O)NC(C)(C)C2=O)ccc1F | metabolic stability | mouse, liver microsomes | – | microsomal CLint | 7 µL/min/mg |
| O=c1c2ccc(OCc3cccc(C(F)(F)F)c3)cc2[nH]c2ccc(Cl)c(F)c12 | metabolic stability | mouse, liver microsomes | 1 µM, pH 7.4 | microsomal CLint | 0.59 µL/min/mg |
| CC(C)c1cc(C(=O)NCCN)c2cnn(C(C)C)c2n1 | metabolic stability | mouse, liver microsomes | – | scaled CLint | < 38 mL/min/kg |
| CC1(C)NC(=O)N(c2ccc(F)c(F)c2)C1=O | metabolic stability | mouse, liver microsomes | – | microsomal CLint | 7 µL/min/mg |
| O=c1c2c([nH]c3ccc(F)c(Oc4ccc(OC(F)(F)F)cc4)c13)CCCC2 | metabolic stability | mouse, liver microsomes | 1 µM, pH 7.4 | microsomal CLint | 49 µL/min/mg |
| Cc1cc(S(=O)(=O)N[C@]2(C)C[C@H](N3CCN(CC4CCN(c5ccc6c(c5F)n(C)c(=O)n6C5CCC(=O)NC5=O)CC4)CC3)C2)ccc1Nc1ncc(C(F)(F)F)c(N2CCC[C@](C)(O)C2)n1 (some centres unmarked) | – | rat, plasma | intravenous, 2 mg/kg | Vd | 42 L/kg |
| O=c1c2ccc(Oc3cccc(OC(F)(F)F)c3)cc2[nH]c2cc(Cl)cc(F)c12 | metabolic stability | mouse, liver microsomes | 1 µM, pH 7.4 | microsomal CLint | 24.3 µL/min/mg |
| CC(C)c1cc(C(=O)NCCN2CCCC2)c2cnn(C(C)C)c2n1 | metabolic stability | mouse, liver microsomes | – | scaled CLint | 195 mL/min/kg |
